One data set addresses Cannabinoid receptor 2 (Homo sapiens, UniProt P34972). The experiment in a line: Binding affinity at the CB2 receptor.
Another data set deals with Cannabinoid receptor 1 (Homo sapiens, UniProt P21554). The experiment in a line: Binding affinity at the CB1 receptor.
Data set [1] is described as follows: Plasma clearance in Sprague-Dawley rat. The class given is ADME, organism-based.
Data set [2] can be described thus: Half life in C57BL/6 mouse. It counts as ADME, organism-based. The settings on record: in vivo.
The test system of data set [3] is Rattus norvegicus. Put plainly: Reduction in food intake in SD rat at 18 hrs after administration of 0.3 mg/kg, po. The class given is functional, Sprague-Dawley. Further details: scale not given: the % may be the effect or the level left. The essentials: (§1)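 Diet-induced obese Sprague–Dawley rats, six per treatment group, dosed orally with the compound in 10% Tween 80 in water 30–60 min before dark onset. Food cups weighed every 5 min in an automated system over the 18 h after dosing. Overnight body weight change also recorded. Suppression is expressed relative to vehicle-treated controls.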

Data set [4] in a line: Half life in Beagle dog. It counts as ADME, organism-based, Canis lupus familiaris. The settings on record: in vivo.
Data set [5] can be described thus: Oral bioavailability in Sprague-Dawley rat. It counts as ADME, organism-based. The settings on record: in vivo.
Data set [6] in a line: Plasma clearance in C57BL/6 mouse. It counts as ADME, organism-based.
Data set [7] is described as follows: Oral bioavailability in rhesus macaque. The class given is ADME, organism-based, Macaca mulatta. Particulars: rhesus monkey, in vivo.
A short description of data set [8]: Oral bioavailability in Beagle dog. The class given is ADME, organism-based, Canis lupus familiaris. Particulars: in vivo.
Data set [9] in a line: Plasma clearance in rhesus macaque. Particulars: rhesus monkey. It counts as ADME, organism-based, Macaca mulatta.
Data set [10] deals with Mus musculus. Put plainly: Reduction in food intake in wild type C57BL/6 mice at 2 hrs after administration of 10 mg/kg, po. The class given is functional. Further details: scale not given: the % may be the effect or the level left. The essentials:
(§2)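 Ad libitum fed 12-week-old male C57BL/6 mice, n = 12 per group, given the compound orally at 1, 3 or 10 mpk in 0.225% methylcellulose/10% Tween 80 about 30 min before the dark phase. Food intake measured at 2 h and overnight. Overnight (18 h) body weight gain recorded and compared with vehicle.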

Data set [11] in a line: Oral bioavailability in C57BL/6 mouse. Particulars: in vivo. The class given is ADME, organism-based.
The nature of data set [12]: Rat brain to plasma ratio at 4 hrs post iv dosing. The class given is ADME, organism-based. Particulars: Sprague-Dawley. An outline of the steps:
(§3)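 Sprague–Dawley rats were dosed intravenously as part of a pharmacokinetic profile. Brain and plasma concentrations were sampled at 0.25 h and at 4 h post-dose and expressed as a brain-to-plasma ratio.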

Data set [13] can be described thus: Plasma clearance in Beagle dog. The class given is ADME, organism-based, Canis lupus familiaris.
In data set [14] the test system is Mus musculus. Put plainly: Reduction in body weight overnight (18 hrs) in wild type C57BL/6 mice at 10 mg/kg. The class given is functional. Further details: scale not given: the % may be the effect or the level left. An outline of the steps: as §2
In data set [15] the test system is Rattus norvegicus. The experiment in a line: Reduction in food intake in SD rat at 18 hrs after administration of 1.0 mg/kg, po. Further details: scale not given: the % may be the effect or the level left. It counts as functional, Sprague-Dawley. The essentials:
as §1

Data set [16] can be described thus: Half life in Sprague-Dawley rat. It counts as ADME, organism-based. Particulars: in vivo.
In data set [17] the test system is Rattus norvegicus. Put plainly: Reduction in food intake in SD rat at 18 hrs after administration of 3.0 mg/kg, po. It counts as functional, Sprague-Dawley. Further details: scale not given: the % may be the effect or the level left. An outline of the steps:
as §1

Data set [18] in a line: Half life in rhesus macaque. Particulars: rhesus monkey, in vivo. It counts as ADME, organism-based, Macaca mulatta.
The nature of data set [19]: Rat brain to plasma ratio at 0.25 hrs post iv dosing. It counts as ADME, organism-based. Particulars: Sprague-Dawley. An outline of the steps:
as §3

Sequence of Cannabinoid receptor 1 (P21554 whole entry): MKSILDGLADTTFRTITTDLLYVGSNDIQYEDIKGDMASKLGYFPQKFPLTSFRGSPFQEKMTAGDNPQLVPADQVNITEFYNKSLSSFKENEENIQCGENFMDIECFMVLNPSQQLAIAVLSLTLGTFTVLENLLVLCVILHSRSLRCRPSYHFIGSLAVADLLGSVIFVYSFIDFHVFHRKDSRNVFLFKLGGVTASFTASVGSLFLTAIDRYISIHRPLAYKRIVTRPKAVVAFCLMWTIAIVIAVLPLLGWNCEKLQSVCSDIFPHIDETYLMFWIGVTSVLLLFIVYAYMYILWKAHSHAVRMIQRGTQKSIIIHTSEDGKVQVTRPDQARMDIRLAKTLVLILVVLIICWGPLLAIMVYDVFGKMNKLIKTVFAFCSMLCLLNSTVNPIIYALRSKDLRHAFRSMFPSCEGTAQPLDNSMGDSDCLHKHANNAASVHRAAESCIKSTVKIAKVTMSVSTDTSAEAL
Sequence of Cannabinoid receptor 2 (P34972 whole entry): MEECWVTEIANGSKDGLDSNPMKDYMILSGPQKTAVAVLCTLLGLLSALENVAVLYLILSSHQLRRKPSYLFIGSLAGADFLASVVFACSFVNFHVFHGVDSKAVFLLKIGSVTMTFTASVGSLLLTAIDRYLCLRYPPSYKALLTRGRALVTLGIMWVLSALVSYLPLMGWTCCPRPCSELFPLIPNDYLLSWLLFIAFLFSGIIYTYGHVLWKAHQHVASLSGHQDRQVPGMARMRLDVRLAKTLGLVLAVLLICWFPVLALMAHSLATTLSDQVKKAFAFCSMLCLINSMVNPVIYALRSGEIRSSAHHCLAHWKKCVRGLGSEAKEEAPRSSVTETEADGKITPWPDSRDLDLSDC

For `CC(=O)Nc1c(C#N)c(=O)n(C)c2nc(-c3ccc(Cl)cc3Cl)c(-c3ccc(Cl)cc3)cc12`, the IC50 (as a rule, the point on the concentration scale where inhibition reaches its midpoint) on Cannabinoid receptor 2 came to 720 nM; on Cannabinoid receptor 1, 35 nM.

For the molecule `COCCn1c(=O)c(C(C)=O)c(NC(C)=O)c2cc(-c3ccc(Cl)cc3)c(-c3ccc(Cl)cc3Cl)nc21`, the IC50 at Cannabinoid receptor 2 turned out to be 1800 nM; at Cannabinoid receptor 1, 3.7 nM.

In the case of `COc1c(NC(C)=O)c2cc(-c3ccc(Cl)cc3)c(-c3ccc(Cl)cc3Cl)nc2n(C)c1=O`, the IC50 came out at 1100 nM at Cannabinoid receptor 2 and 24 nM at Cannabinoid receptor 1.

In the case of `CC(=O)Nc1c(C)c(=O)n(C)c2nc(-c3ccc(Cl)cc3Cl)c(-c3ccc(Cl)cc3)cc12`, the IC50 on Cannabinoid receptor 2 was determined as 1500 nM; at Cannabinoid receptor 1, 26 nM.

For `CC(=O)Nc1c(C(C)=O)c(=O)n(CC2CCCO2)c2nc(-c3ccc(Cl)cc3Cl)c(-c3ccc(Cl)cc3)cc12` (centres undefined), the IC50 at Cannabinoid receptor 2 was found to be 1400 nM; on Cannabinoid receptor 1 it was 5.2 nM.

Consider `CC(=O)c1c(N(C)C)c2cc(-c3ccc(Cl)cc3)c(-c3ccc(Cl)cc3Cl)nc2n(C)c1=O`, for which the IC50 at Cannabinoid receptor 2 is 1400 nM; at Cannabinoid receptor 1, 96 nM.

`CC(=O)Nc1c(C(C)=O)c(=O)n(C)c2nc(-c3ccc(Cl)cc3Cl)c(-c3ccc(Cl)cc3)cc12` [NAPHTHYRIDINONE] returned an IC50 on Cannabinoid receptor 2 of 4100 nM. Moreover, the clearance (as a rule, the volume of plasma or blood freed of the substance per unit of time) came out at 12 mL/min/kg in [1], 13.9 mL/min/kg in data set [6], 1.4 mL/min/kg in [9] and 4.4 mL/min/kg in data set [13]. For the same molecule, the half-life (as a rule, the time needed for the level to fall by half in the phase considered) in data set [2] is more than 8 h; in data set [4] it was more than 24 h; in [16], more than 8 h; in data set [18] it was 22 h. Further, the Activity worked out at 22% in the data set on Rattus norvegicus [3]; 49% with Mus musculus [10]; 88% in the data set with Mus musculus [14]; 39% in the data set on Rattus norvegicus [15]; 68% in the data set with Rattus norvegicus [17]. Also, the bioavailability (as a rule, dose-corrected exposure relative to a reference, in per cent) was determined as 93% in data set [5], 96% in data set [7], 100% in [8] and 70% in data set [11]. The Kp (in general, tissue or fluid exposure divided by exposure in the circulation) at 4 h in data set [12] is 2.7. The Kp at 0.25 h in data set [19] is 0.9.

With `CC(=O)Nc1cc(=O)n(C)c2nc(-c3ccc(Cl)cc3Cl)c(-c3ccc(Cl)cc3)cc12`, the IC50 came to 380 nM on Cannabinoid receptor 2 and 110 nM at Cannabinoid receptor 1.

As for `CC(=O)Nc1c(N(C)C)c(=O)n(C)c2nc(-c3ccc(Cl)cc3Cl)c(-c3ccc(Cl)cc3)cc12`, the IC50 at Cannabinoid receptor 2 amounted to 2500 nM; at Cannabinoid receptor 1, 20 nM.

As to `COCC(=O)Nc1c(C(C)=O)c(=O)n(C)c2nc(-c3ccc(Cl)cc3Cl)c(-c3ccc(Cl)cc3)cc12`, the values for the IC50 at Cannabinoid receptor 2 and on Cannabinoid receptor 1 were 3200 nM and 24 nM, respectively.

For `CC(=O)Nc1c(C(C)=O)c(=O)n(Cc2ccccc2)c2nc(-c3ccc(Cl)cc3Cl)c(-c3ccc(Cl)cc3)cc12`, the IC50 came to 5100 nM on Cannabinoid receptor 2 and 2.3 nM at Cannabinoid receptor 1.

Turning to `CC(=O)c1c(N)c2cc(-c3ccc(Cl)cc3)c(-c3ccc(Cl)cc3Cl)nc2n(C)c1=O`, the IC50 on Cannabinoid receptor 2 was 1100 nM; on Cannabinoid receptor 1, 120 nM.

`CC(=O)c1c(C)c2cc(-c3ccc(Cl)cc3)c(-c3ccc(Cl)cc3Cl)nc2n(C)c1=O`: the IC50 was found to be 1400 nM at Cannabinoid receptor 2 and 55 nM at Cannabinoid receptor 1.

Turning to `CC(=O)c1c(NC(=O)CO)c2cc(-c3ccc(Cl)cc3)c(-c3ccc(Cl)cc3Cl)nc2n(C)c1=O`, the IC50 on Cannabinoid receptor 2 is 3600 nM; on Cannabinoid receptor 1 it was 46 nM.

For `CC(=O)Nc1c(C(C)C)c(=O)n(C)c2nc(-c3ccc(Cl)cc3Cl)c(-c3ccc(Cl)cc3)cc12`, the IC50 stood at 5400 nM at Cannabinoid receptor 2 and 15 nM on Cannabinoid receptor 1.

With `CC(=O)Nc1c(C(C)=O)c(=O)[nH]c2nc(-c3ccc(Cl)cc3Cl)c(-c3ccc(Cl)cc3)cc12`, the values for the IC50 at Cannabinoid receptor 2 and at Cannabinoid receptor 1 were 1400 nM and 77 nM, respectively.

Consider `CC(=O)Nc1c(C(C)=O)c(=O)n(CCO)c2nc(-c3ccc(Cl)cc3Cl)c(-c3ccc(Cl)cc3)cc12`, for which the IC50 on Cannabinoid receptor 2 amounted to 1500 nM; at Cannabinoid receptor 1 it was 32 nM.

Regarding `CC(=O)Nc1c(C(C)=O)c(=O)n(CC(C)C)c2nc(-c3ccc(Cl)cc3Cl)c(-c3ccc(Cl)cc3)cc12`, the IC50 was 6200 nM at Cannabinoid receptor 2 and 2.3 nM on Cannabinoid receptor 1.

These data come from ChEMBL document CHEMBL1149424, “Synthesis of functionalized 1,8-naphthyridinones and their evaluation as novel, orally active CB1 receptor inverse agonists” (Bioorg Med Chem Lett, 2006).
